# pIC50: −log10 of the molar value.
# Legend:
# [1] = molecular target: T1, 3',5'-cyclic-AMP phosphodiesterase 4B (Homo sapiens, UniProt Q07343); test: Inhibition of PDE4B (unknown origin) assessed as hydrolysis of [3H]-cAMP into [3H]-AMP incubated for 30 mins by scintillation of proximity assay
# Mus musculus [2] = test: Antiinflammatory activity against PMA-induced ICR mouse ear oedema model assessed as reduction in ear swelling at 1 mg/ear topically administered and measured after 4 hrs; type: functional
# Method in brief: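 Male ICR mice, 8 weeks old. The sample was applied topically to the right ear at 1.0 mg/ear in ethanol before PMA. After 4 h the mice were killed by cervical dislocation and both ears were measured with a micrometer. Oedema was the thickness difference between the ears; inhibition was the percent reduction versus the model group.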
# [3] = molecular target: T1, 3',5'-cyclic-AMP phosphodiesterase 4B; test: Inhibition of PDE4B (unknown origin) assessed as hydrolysis of [3H]-cGMP into [3H]-GMP incubated for 30 mins by scintillation of proximity assay; settings: in the assay text read “[3H]-cAMP into [3H]-AMP” for “[3H]-cGMP into [3H]-GMP”
# Method in brief: (§1)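 Scintillation proximity assay of [3H]-cAMP or [3H]-cGMP hydrolysis to [3H]-AMP or [3H]-GMP. Enzyme was diluted to 1–2 nM in 50 mM Tris pH 7.5, 8.3 mM MgCl2 and 1.7 mM EGTA. Reaction was started by adding enzyme, test solution and radiolabelled substrate, then incubated at 30 °C for 30 min and stopped with SPA beads. Run in duplicate.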
# [4] = molecular target: cGMP-inhibited 3',5'-cyclic phosphodiesterase 3B (Homo sapiens, UniProt Q13370); test: Inhibition of PDE3B (unknown origin)
# Method in brief: as §1
# [5] = Phototoxicity in albino guinea pig assessed as skin reaction score at 24 mg/kg topical treatment irradiated with 4.2 mw/cm2 UVA for 40 mins and measured after 24 hrs day of light irradiation by H and E staining based microscopic analysis; type: organism-based, Cavia porcellus; settings: in vivo, topical_or_ocular
# Method in brief: (§2)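 Albino guinea pigs (250–300 g) were randomized into 5 groups. Four 2 cm × 2 cm depilated areas beside the spine were prepared 24 h before dosing, and 0.2 mL of test substance was applied. Animals were restrained and exposed to UVA for 40 min. Erythema, eschar and oedema were scored visually at 1, 24, 48 and 72 h. Skin taken at 72 h was formalin-fixed, H&E-stained and read by a pathologist.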
# Homo sapiens [6] = species: Homo sapiens; test: Selectivity index, ratio of IC50 for PDE5A (unknown origin) to IC50 for PDE4B (unknown origin)
# [7] = molecular target: cGMP-dependent 3',5'-cyclic phosphodiesterase (Homo sapiens, UniProt O00408); test: Inhibition of PDE2A (unknown origin)
# Chain of cGMP-dependent 3',5'-cyclic phosphodiesterase (O00408 whole entry): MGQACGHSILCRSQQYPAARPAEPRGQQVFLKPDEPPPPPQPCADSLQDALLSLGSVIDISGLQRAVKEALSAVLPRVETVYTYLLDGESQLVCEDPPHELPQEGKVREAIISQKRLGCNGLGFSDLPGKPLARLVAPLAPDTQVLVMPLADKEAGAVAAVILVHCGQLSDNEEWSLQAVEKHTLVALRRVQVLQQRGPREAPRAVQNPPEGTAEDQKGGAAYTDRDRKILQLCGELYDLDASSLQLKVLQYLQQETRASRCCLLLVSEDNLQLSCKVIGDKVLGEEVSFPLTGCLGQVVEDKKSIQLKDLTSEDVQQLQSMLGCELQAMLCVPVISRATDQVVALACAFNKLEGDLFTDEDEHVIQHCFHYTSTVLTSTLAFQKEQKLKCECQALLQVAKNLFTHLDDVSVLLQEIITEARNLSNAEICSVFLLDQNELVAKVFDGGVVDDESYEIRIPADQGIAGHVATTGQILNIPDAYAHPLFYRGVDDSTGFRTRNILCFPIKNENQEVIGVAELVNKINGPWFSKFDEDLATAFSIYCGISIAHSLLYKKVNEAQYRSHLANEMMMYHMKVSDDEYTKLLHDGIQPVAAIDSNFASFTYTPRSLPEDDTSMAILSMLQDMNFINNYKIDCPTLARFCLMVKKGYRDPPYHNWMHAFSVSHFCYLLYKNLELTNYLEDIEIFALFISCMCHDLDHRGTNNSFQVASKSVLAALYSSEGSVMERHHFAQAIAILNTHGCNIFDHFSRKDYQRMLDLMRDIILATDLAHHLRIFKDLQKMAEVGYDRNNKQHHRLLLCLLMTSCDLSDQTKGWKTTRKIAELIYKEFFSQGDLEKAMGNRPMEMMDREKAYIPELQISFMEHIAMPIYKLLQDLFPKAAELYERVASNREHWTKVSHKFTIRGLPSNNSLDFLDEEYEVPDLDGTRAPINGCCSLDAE
# Method in brief: as §1
# [8] = molecular target: High affinity 3',5'-cyclic-AMP phosphodiesterase 7A (Homo sapiens, UniProt Q13946); test: Inhibition of PDE7A (unknown origin)
# Chain of High affinity 3',5'-cyclic-AMP phosphodiesterase 7A (Q13946 whole entry): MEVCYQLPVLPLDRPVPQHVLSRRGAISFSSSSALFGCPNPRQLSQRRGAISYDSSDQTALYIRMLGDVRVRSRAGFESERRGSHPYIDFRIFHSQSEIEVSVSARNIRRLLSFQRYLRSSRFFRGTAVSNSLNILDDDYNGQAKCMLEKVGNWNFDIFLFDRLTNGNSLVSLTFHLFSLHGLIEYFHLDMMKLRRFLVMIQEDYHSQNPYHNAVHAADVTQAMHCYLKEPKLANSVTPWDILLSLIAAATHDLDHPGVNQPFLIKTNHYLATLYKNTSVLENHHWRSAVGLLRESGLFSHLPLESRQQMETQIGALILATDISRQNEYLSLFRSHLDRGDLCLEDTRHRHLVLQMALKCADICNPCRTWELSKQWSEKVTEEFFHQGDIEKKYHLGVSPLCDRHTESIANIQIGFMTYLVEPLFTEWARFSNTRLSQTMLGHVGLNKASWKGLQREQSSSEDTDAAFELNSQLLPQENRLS
# Method in brief: as §1
# [9] = molecular target: Dual specificity calcium/calmodulin-dependent 3',5'-cyclic nucleotide phosphodiesterase 1B (Homo sapiens, UniProt Q01064); test: Inhibition of PDE1B (unknown origin)
# Method in brief: as §1
# [10] = molecular target: T1, 3',5'-cyclic-AMP phosphodiesterase 4B; test: Inhibition of PDE4B (unknown origin)
# Method in brief: as §1
# [11] = Toxicity in Sprague-Dawley rat assessed as blood glucose at 400 to 700 mg/kg, po for 14 days; type: organism-based; settings: in vivo, 336 h, dose 400-700 mg/kg, time 14 day
# [12] = Toxicity in Sprague-Dawley rat assessed as ALT at 400 to 700 mg/kg, po for 14 days; type: organism-based; settings: in vivo, 336 h, dose 400-700 mg/kg, time 14 day
# Homo sapiens [13] = species: Homo sapiens; test: Selectivity index, ratio of IC50 for PDE3A (unknown origin) to IC50 for PDE4B (unknown origin)
# [14] = molecular target: cGMP-inhibited 3',5'-cyclic phosphodiesterase 3A (Homo sapiens, UniProt Q14432); test: Inhibition of PDE3A (unknown origin)
# Chain of cGMP-inhibited 3',5'-cyclic phosphodiesterase 3A (Q14432 whole entry): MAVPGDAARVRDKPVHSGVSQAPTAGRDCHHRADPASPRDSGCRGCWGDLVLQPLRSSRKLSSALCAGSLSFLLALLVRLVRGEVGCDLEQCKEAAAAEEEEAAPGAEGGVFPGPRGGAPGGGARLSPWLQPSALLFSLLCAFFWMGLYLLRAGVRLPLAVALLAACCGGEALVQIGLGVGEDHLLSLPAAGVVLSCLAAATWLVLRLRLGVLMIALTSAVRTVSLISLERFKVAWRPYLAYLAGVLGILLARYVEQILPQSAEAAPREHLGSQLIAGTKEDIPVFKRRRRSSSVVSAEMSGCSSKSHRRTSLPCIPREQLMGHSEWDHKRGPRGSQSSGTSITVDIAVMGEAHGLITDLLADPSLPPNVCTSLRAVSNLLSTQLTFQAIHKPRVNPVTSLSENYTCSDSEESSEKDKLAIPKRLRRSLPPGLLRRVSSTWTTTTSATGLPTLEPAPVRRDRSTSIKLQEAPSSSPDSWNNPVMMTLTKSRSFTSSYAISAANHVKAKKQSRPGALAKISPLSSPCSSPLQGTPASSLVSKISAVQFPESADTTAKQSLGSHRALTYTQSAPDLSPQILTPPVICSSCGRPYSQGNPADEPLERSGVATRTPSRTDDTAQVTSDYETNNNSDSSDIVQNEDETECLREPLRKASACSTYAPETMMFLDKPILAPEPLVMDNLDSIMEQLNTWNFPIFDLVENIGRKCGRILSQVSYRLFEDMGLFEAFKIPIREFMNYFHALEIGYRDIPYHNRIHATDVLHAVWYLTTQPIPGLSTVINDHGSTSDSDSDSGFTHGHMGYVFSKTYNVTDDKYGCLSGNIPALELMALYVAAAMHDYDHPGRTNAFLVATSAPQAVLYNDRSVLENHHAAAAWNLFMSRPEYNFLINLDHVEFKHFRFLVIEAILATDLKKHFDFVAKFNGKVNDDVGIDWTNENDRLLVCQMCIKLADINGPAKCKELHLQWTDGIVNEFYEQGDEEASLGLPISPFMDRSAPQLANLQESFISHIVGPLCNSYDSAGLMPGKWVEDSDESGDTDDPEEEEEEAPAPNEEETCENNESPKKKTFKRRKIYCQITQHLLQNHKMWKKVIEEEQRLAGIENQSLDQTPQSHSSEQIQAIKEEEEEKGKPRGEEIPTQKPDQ
# Method in brief: as §1
# [15] = Toxicity in Sprague-Dawley rat assessed as AST at 400 to 700 mg/kg, po for 14 days; type: organism-based; settings: in vivo, 336 h, dose 400-700 mg/kg, time 14 day
# Homo sapiens [16] = species: Homo sapiens; test: Selectivity index, ratio of IC50 for PDE3B (unknown origin) to IC50 for PDE4B (unknown origin)
# [17] = Toxicity in Sprague-Dawley rat assessed as white blood cell count at 400 to 700 mg/kg, po for 14 days; type: organism-based; settings: in vivo, 336 h, dose 400-700 mg/kg, time 14 day
# [18] = Phototoxicity in albino guinea pig assessed as infiltration of inflammatory cells at 10 mg/kg topical treatment irradiated with 4.2 mw/cm2 UVA for 40 mins and measured after 24 hrs day of light irradiation by H and E staining based microscopic analysis; type: organism-based, Cavia porcellus; settings: in vivo, topical_or_ocular, in the assay text read “72 hrs” for “24 hrs”
# Method in brief: as §2
# [19] = Toxicity in Sprague-Dawley rat assessed as blood pressure at 400 to 700 mg/kg, po for 14 days; type: organism-based; settings: in vivo, 336 h, dose 400-700 mg/kg, time 14 day
# [20] = Phototoxicity in albino guinea pig assessed as skin reaction score at 5 mg/kg topical treatment irradiated with 4.2 mw/cm2 UVA for 40 mins and measured after 24 hrs day of light irradiation by H and E staining based microscopic analysis; type: organism-based, Cavia porcellus; settings: in vivo, topical_or_ocular
# Method in brief: as §2
# [21] = molecular target: Dual specificity calcium/calmodulin-dependent 3',5'-cyclic nucleotide phosphodiesterase 1C (Homo sapiens, UniProt Q14123); test: Inhibition of PDE1C (unknown origin)
# Chain of Dual specificity calcium/calmodulin-dependent 3',5'-cyclic nucleotide phosphodiesterase 1C (Q14123 whole entry): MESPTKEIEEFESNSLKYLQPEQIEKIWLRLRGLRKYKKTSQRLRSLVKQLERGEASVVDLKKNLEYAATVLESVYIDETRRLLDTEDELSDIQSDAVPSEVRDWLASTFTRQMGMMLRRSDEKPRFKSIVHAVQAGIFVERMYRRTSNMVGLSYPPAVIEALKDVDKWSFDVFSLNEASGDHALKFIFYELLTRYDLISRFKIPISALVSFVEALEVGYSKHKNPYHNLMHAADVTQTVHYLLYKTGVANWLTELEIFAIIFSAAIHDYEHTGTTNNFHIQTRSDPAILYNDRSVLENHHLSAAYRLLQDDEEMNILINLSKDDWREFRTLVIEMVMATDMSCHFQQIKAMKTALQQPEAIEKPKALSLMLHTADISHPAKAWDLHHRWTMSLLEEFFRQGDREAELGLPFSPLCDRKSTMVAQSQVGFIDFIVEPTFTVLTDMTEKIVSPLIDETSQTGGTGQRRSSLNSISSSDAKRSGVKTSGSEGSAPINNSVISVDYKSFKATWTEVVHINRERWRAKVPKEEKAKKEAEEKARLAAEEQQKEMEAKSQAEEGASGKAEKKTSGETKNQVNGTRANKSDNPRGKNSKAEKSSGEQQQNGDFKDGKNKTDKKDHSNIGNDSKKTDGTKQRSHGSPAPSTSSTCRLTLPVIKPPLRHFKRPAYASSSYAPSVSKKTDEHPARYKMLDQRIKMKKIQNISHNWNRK
# Method in brief: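 For PDE1A, PDE1B and PDE1C, the reaction buffer was also supplemented with 0.2 mM CaCl2 and […]. Otherwise the same SPA run as the other PDEs: [3H]-nucleotide hydrolysis at 30 °C for 30 min, in duplicate.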
# Homo sapiens [22] = species: Homo sapiens; test: Selectivity index, ratio of IC50 for PDE10A (unknown origin) to IC50 for PDE4B (unknown origin)
# [23] = molecular target: cGMP-specific 3',5'-cyclic phosphodiesterase (Homo sapiens, UniProt O76074); test: Inhibition of PDE5A (unknown origin)
# Method in brief: as §1
# [24] = Phototoxicity in albino guinea pig assessed as necrosis at 10 mg/kg topical treatment irradiated with 4.2 mw/cm2 UVA for 40 mins and measured after 24 hrs day of light irradiation by H and E staining based microscopic analysis; type: organism-based, Cavia porcellus; settings: in vivo, topical_or_ocular, in the assay text read “72 hrs” for “24 hrs”
# Method in brief: as §2
# [25] = molecular target: cAMP and cAMP-inhibited cGMP 3',5'-cyclic phosphodiesterase 10A (Homo sapiens, UniProt Q9Y233); test: Inhibition of PDE10A (unknown origin)
# Chain of cAMP and cAMP-inhibited cGMP 3',5'-cyclic phosphodiesterase 10A (Q9Y233 whole entry): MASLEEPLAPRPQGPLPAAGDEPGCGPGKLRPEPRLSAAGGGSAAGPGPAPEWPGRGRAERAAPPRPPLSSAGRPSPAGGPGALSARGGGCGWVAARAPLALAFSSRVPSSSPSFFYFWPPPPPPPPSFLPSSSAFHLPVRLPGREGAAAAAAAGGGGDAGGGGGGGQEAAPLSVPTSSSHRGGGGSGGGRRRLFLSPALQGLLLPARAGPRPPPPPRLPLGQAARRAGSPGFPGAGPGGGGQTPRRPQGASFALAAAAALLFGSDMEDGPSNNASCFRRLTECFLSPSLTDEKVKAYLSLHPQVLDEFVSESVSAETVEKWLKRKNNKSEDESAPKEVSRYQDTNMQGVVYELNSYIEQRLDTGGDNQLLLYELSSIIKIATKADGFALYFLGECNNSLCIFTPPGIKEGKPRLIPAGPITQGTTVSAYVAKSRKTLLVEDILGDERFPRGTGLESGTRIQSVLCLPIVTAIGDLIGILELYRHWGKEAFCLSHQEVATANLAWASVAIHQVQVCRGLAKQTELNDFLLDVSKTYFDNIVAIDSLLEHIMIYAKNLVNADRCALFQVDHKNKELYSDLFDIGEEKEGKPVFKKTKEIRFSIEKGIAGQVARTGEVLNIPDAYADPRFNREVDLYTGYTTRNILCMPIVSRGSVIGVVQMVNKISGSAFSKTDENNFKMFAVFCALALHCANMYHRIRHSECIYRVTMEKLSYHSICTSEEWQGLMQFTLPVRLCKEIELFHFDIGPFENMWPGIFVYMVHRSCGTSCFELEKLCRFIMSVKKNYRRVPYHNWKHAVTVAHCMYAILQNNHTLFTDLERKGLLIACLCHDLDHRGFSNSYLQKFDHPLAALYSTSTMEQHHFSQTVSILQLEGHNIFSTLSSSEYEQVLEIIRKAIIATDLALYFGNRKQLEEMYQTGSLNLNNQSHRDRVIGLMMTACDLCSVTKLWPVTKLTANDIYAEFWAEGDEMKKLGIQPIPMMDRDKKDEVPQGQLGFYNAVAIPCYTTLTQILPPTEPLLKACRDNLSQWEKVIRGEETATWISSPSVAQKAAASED
# Method in brief: as §1
# Homo sapiens [26] = species: Homo sapiens; test: Selectivity index, ratio of IC50 for PDE2A (unknown origin) to IC50 for PDE4B (unknown origin)
# Mus musculus [27] = test: Antiinflammatory activity against calcipotriol-induced atopic dermatitis mouse model assessed as swelling inhibition by measuring thickness of left ear at 30 mg/kg for 14 days (RVB = 0.26 +/- 0.01 mm); type: functional; settings: time 14 day
# Method in brief: (§3)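 Ointment was applied to the dorsal side of the left ear twice daily (30 mg/kg) for 14 days; the normal group received ethanol. On day 17 the mice were anaesthetized with 10% chloral hydrate and ear thickness was measured with a micrometer. Percent inhibition of the inflammatory reaction was calculated against untreated animals.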
# [28] = Toxicity in Sprague-Dawley rat assessed as death at 700 mg/kg, po for 14 days; type: organism-based; settings: in vivo, 336 h, time 14 day
# Method in brief: (§4)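 Healthy male and female Sprague-Dawley rats, 8-week-old, randomised to three groups of 6 males + 6 females. Vehicle 1% CMC-Na or 400 and 700 mg/kg given by oral gavage once daily for 14 days. Mortality and clinical signs checked daily; body weight on days 0, 7, 14. Isoflurane euthanasia, macroscopic necropsy, weights of liver, kidney, testis, thymus, heart and lung.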
# [29] = Phototoxicity in albino guinea pig assessed as skin reaction score at 10 mg/kg topical treatment irradiated with 4.2 mw/cm2 UVA for 40 mins and measured after 24 hrs day of light irradiation by H and E staining based microscopic analysis; type: organism-based, Cavia porcellus; settings: in vivo, topical_or_ocular
# Method in brief: as §2
# Homo sapiens [30] = species: Homo sapiens; test: Selectivity index, ratio of IC50 for PDE1C (unknown origin) to IC50 for PDE4B (unknown origin)
# Homo sapiens [31] = species: Homo sapiens; test: Selectivity index, ratio of IC50 for PDE1B (unknown origin) to IC50 for PDE4B (unknown origin)
# [32] = molecular target: Dual specificity calcium/calmodulin-dependent 3',5'-cyclic nucleotide phosphodiesterase 1A (Homo sapiens, UniProt P54750); test: Inhibition of PDE1A (unknown origin)
# Method in brief: as §1
# [33] = Toxicity in Sprague-Dawley rat assessed as spleen/brain index at 400 to 700 mg/kg, po for 14 days; type: organism-based; settings: in vivo, 336 h, dose 400-700 mg/kg, time 14 day
# Method in brief: (§5)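 Sprague-Dawley rats, 8 weeks old, 6 male and 6 female per group. Dosed by oral gavage once daily for 14 days with 1% CMC-Na vehicle or 400 and 700 mg/kg. Animals were checked daily for mortality and clinical signs, with body weight recorded on days 0, 7 and 14. Rats were then euthanized under isoflurane, necropsied, and their organs weighed.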
# Homo sapiens [34] = species: Homo sapiens; test: Selectivity index, ratio of IC50 for PDE7A (unknown origin) to IC50 for PDE4B (unknown origin)
# Mus musculus [35] = test: Antiinflammatory activity against calcipotriol-induced atopic dermatitis mouse model assessed as swelling inhibition at 30 mg/kg for 14 days; type: functional; design: scale not given: the % may be the effect or the level left; settings: time 14 day
# Method in brief: as §3
# [36] = Toxicity in Sprague-Dawley rat assessed as liver/brain index at 400 to 700 mg/kg, po for 14 days; type: organism-based; settings: in vivo, 336 h, dose 400-700 mg/kg, time 14 day
# Method in brief: as §5
# Homo sapiens [37] = species: Homo sapiens; test: Selectivity index, ratio of IC50 for PDE1A (unknown origin) to IC50 for PDE4B (unknown origin)
# [38] = Toxicity in Sprague-Dawley rat assessed as systemic toxicity at 700 mg/kg, po for 14 days; type: organism-based; settings: in vivo, 336 h, time 14 day
# Method in brief: as §4
# Mus musculus [39] = test: Antiinflammatory activity against calcipotriol-induced atopic dermatitis mouse model assessed as swelling inhibition by measuring thickness of right ear at 30 mg/kg for 14 days (RVB = 0.55 +/- 0.06 mm); type: functional; settings: time 14 day
# Method in brief: as §3
# T1 sequence (Q07343 whole entry): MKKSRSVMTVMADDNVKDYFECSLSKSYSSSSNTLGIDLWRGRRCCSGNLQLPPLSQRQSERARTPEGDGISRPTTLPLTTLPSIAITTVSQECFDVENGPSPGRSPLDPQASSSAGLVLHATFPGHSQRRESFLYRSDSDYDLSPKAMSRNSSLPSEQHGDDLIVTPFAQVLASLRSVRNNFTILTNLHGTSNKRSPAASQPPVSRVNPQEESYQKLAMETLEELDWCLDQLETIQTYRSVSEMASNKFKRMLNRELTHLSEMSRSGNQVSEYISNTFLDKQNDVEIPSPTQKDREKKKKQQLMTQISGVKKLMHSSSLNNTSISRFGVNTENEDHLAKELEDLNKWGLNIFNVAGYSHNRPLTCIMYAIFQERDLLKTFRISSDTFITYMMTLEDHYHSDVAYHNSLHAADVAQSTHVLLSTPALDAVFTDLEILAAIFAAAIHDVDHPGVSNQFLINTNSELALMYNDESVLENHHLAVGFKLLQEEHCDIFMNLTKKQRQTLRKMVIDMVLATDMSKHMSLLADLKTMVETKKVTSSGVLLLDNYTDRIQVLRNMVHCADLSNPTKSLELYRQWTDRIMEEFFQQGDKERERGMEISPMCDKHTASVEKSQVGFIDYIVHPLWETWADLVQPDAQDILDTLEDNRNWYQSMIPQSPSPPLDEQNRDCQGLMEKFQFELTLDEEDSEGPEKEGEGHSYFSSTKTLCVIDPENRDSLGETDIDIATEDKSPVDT
structure (smiles),measurement,setting,value
CCOC(=O)c1cccc2nc(Oc3ccc4c(c3)COB4O)ccc12,pIC50,[1],7.76
same,inhibition (INH),Mus musculus [2],57.69%
COC(=O)c1cc(Oc2ccc3c(c2)COB3O)nc2ccccc12,pIC50,[3],8.08
same,inhibition (INH),Mus musculus [2],30.6%
O=C(O)c1cccc2nc(Oc3ccc4c(c3)COB4O)ccc12,pIC50,[3],6.91
same,inhibition (INH),Mus musculus [2],45.76%
COC(=O)c1cccc2nc(Oc3ccc4c(c3)COB4O)ccc12,pIC50,[3],8.19
same,inhibition (INH),Mus musculus [2],55.62%
O=c1ccoc2cc(Oc3ccc4c(c3)COB4O)ccc12,pIC50,[3],7.72
OB1OCc2cc(Oc3ccc4cc(C(F)(F)F)ccc4n3)ccc21,pIC50,[4],5.14
same,Activity,[5],Non-Toxic
same,pIC50,[3],9.38
same,Ratio IC50,Homo sapiens [6],1950
same,pIC50,[7],6.92
same,pIC50,[8],7.46
same,pIC50,[9],7.24
same,pIC50,[10],9.38
same,Activity,[11],Non-Toxic
same,Activity,[12],Non-Toxic
same,Ratio IC50,Homo sapiens [13],19400
same,pIC50,[14],5.09
same,Activity,[15],Non-Toxic
same,Ratio IC50,Homo sapiens [16],17100
same,Activity,[17],Non-Toxic
same,Activity,[18],Non-Toxic
same,Activity,[19],Non-Toxic
same,Activity,[20],Non-Toxic
same,pIC50,[21],6.06
same,Ratio IC50,Homo sapiens [22],10800
same,pIC50,[23],6.09
same,Activity,[24],Non-Toxic
same,pIC50,[25],5.34
same,Ratio IC50,Homo sapiens [26],286
same,Activity,Mus musculus [27],0.29 mm
same,Activity,[28],Non-Toxic
same,Activity,[29],Non-Toxic
same,Ratio IC50,Homo sapiens [30],2060
same,Ratio IC50,Homo sapiens [31],138
same,pIC50,[32],7.19
same,Activity,[33],Non-Toxic
same,Ratio IC50,Homo sapiens [34],83
same,inhibition (INH),Mus musculus [2],65.85%
same,Activity,Mus musculus [35],73.33%
same,Activity,[36],Non-Toxic
same,Ratio IC50,Homo sapiens [37],154
same,Activity,[38],Non-Toxic
same,Activity,Mus musculus [39],0.32 mm
COC(=O)c1ccc2nc(Oc3ccc4c(c3)COB4O)ccc2c1,pIC50,[3],7.97
same,inhibition (INH),Mus musculus [2],54.72%
